Test results: ChEMBL document CHEMBL2440107, “Quinazolino linked 4β-amidopodophyllotoxin conjugates regulate angiogenic pathway and control breast cancer cell proliferation” (Bioorg Med Chem, 2013)
The source made the active and inactive calls. The rule behind the calls is not given here.

How the values were obtained:
MCF7 [1] = experiment: Antiinvasive activity in human MCF7 cells assessed as downregulation of alphaVbeta3 integrin protein expression at 4 uM after 24 hrs by Western blot analysis; assay type: functional, cell-based
MDA-MB-231 = experiment: Cytotoxicity against human MDA-MB-231 cells assessed as cell viability at 0.5 to 32 uM after 24 hrs by MTT assay; assay type: functional, cell-based
How it was run: (§1)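 Cells seeded at 10,000/well, incubated overnight, then exposed 24 h to 0.5–32 µM, etoposide as standard. MTT added, 2 h at 37 °C; formazan solubilised in extraction buffer, OD read at 570 nm; percent viability determined. Triplicates, Student t-test.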

MCF7 [2] = experiment: Cell cycle arrest in human MCF7 cells assessed as accumulation at G2/M phase at 4 uM after 24 hrs by propidium iodide staining-based flow cytometric analysis (reference value: 15%); assay type: functional
HUVEC [3] = experiment: Cytotoxicity against HUVEC assessed as cell viability at 1 uM after 6 hrs by MTT assay; assay type: cell-based; details: human
How it was run: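 HUVEC at 10,000 cells/well exposed for 6 h across 0.5–32 µM; percent viability plotted, etoposide as standard. Triplicates, Student t-test.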

MCF7 [4] = experiment: Antiangiogenic activity in human MCF7 cells assessed as effect on AKT1 protein expression at 4 uM after 24 hrs by Western blotting analysis; assay type: functional, cell-based
PANC-1 = experiment: Cytotoxicity against human PANC1 cells assessed as cell viability at 0.5 to 32 uM after 24 hrs by MTT assay; assay type: functional, cell-based; how it was run: as §1
MCF7 [5] = experiment: Antimitotic activity in human MCF7 cells assessed as downregulation of Cdk1 protein expression at 4 uM after 24 hrs by Western blotting analysis; assay type: functional, cell-based
MCF7 [6] = experiment: Cell cycle arrest in human MCF7 cells assessed as accumulation at S phase at 4 uM after 24 hrs by propidium iodide staining-based flow cytometric analysis (reference value: 5%); assay type: functional
MCF7 [7] = experiment: Antiangiogenic activity in human MCF7 cells assessed as downregulation of ERK1/2 protein expression at 4 uM after 24 hrs by Western blotting analysis; assay type: functional, cell-based
MCF7 [8] = experiment: Antimitotic activity in human MCF7 cells assessed as upregulation of cyclin B1 protein expression at 4 uM after 24 hrs by Western blotting analysis; assay type: functional, cell-based
MCF7 [9] = experiment: Cell cycle arrest in human MCF7 cells assessed as accumulation at G0 phase at 4 uM after 24 hrs by propidium iodide staining-based flow cytometric analysis (reference value: 3%); assay type: functional
MCF7 [10] = experiment: Antiangiogenic activity in human MCF7 cells assessed as downregulation of STAT3 protein expression at 4 uM after 24 hrs by Western blotting analysis; assay type: functional, cell-based
MCF7 [11] = experiment: Induction of apoptosis in human MCF7 cells assessed as upregulation of cytochrome-c protein expression in cytosol at 4 uM after 24 hrs by Western blotting analysis; assay type: functional, cell-based
MCF7 [12] = experiment: Antiangiogenic activity in human MCF7 cells assessed as downregulation of VEGF-A protein expression at 4 uM after 24 hrs by Western blotting analysis; assay type: functional, cell-based
MCF7 [13] = experiment: Antiangiogenic activity in human MCF7 cells assessed as downregulation of AKT phosphorylation at Ser473 at 4 uM after 24 hrs by Western blotting analysis; assay type: functional, cell-based
MCF7 [14] = experiment: Antiangiogenic activity in human MCF7 cells assessed as upregulation of STAT1 protein expression at 4 uM after 24 hrs by Western blotting analysis; assay type: functional, cell-based
MCF7 [15] = experiment: Induction of apoptosis in human MCF7 cells assessed as upregulation of caspase-9 protein expression at 4 uM after 24 hrs by Western blotting analysis; assay type: functional, cell-based
MCF7 [16] = experiment: Antimitotic activity in human MCF7 cells assessed as upregulation of p53 protein expression at 4 uM after 24 hrs by Western blotting analysis; assay type: functional, cell-based
MCF7 [17] = experiment: Antiangiogenic activity in human MCF7 cells assessed as downregulation of phosphorylated ERK1/2 protein expression at 4 uM after 24 hrs by Western blotting analysis; assay type: functional, cell-based
MCF7 [18] = experiment: Cell cycle arrest in human MCF7 cells assessed as accumulation at G1 phase at 4 uM after 24 hrs by propidium iodide staining-based flow cytometric analysis (reference value: 77%); assay type: functional
MCF7 [19] = experiment: Cytotoxicity against human MCF7 cells assessed as cell viability at 0.5 to 32 uM after 24 hrs by MTT assay; assay type: functional, cell-based; how it was run: as §1
HUVEC [20] = experiment: Antiangiogenic activity in HUVEC assessed as inhibition of VEGF-A-induced tube formation at 1 uM after 6 hrs by inverted microscopic analysis; assay type: functional, cell-based; details: Homo sapiens
How it was run: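 HUVEC (ECM medium, 5% FBS, 1% ECGS) seeded at 5×10^3 cells/well on EC matrix solidified at 37 °C, grown 12 h in endothelial growth media, then treated at 1 µM final for about 6 h. Tube formation examined by inverted microscopy. Etoposide as reference.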

MCF7 [21] = experiment: Disruption of mitochondrial membrane potential in human MCF7 cells at 4 uM after 24 hrs by JC-1 dye-based fluorescence assay; assay type: functional, cell-based
How it was run: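 MCF-7 cells exposed 24 h at 4 µM, etoposide as reference, then stained with 2.5 µM JC-1 for 20 min at room temperature. Fluorescence imaging: red J-aggregates indicate intact potential, green monomers indicate loss, read as red-to-green shift.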

Compound	Activity (MCF7 [1])	Activity (MDA-MB-231)	Activity (MCF7 [2]) [%]	Activity (HUVEC [3])	Activity (MCF7 [4])	Activity (PANC-1)	Activity (MCF7 [5])	Activity (MCF7 [6]) [%]	Activity (MCF7 [7])	Activity (MCF7 [8])	Activity (MCF7 [9]) [%]	Activity (MCF7 [10])	Activity (MCF7 [11])	Activity (MCF7 [12])	Activity (MCF7 [13])	Activity (MCF7 [14])	Activity (MCF7 [15])	Activity (MCF7 [16])	Activity (MCF7 [17])	Activity (MCF7 [18]) [%]	other results
COc1ccc(-n2c(C)nc3ccc(OCCCCCC(=O)N[C@@H]4c5cc6c(cc5[C@@H](c5cc(OC)c(OC)c(OC)c5)[C@H]5C(=O)OC[C@@H]54)OCO6)cc3c2=O)cc1	Active	Active	41	Non-toxic	inactive	Active	Active	4	Active	Active	8	Active	Active	Active	Active	Active	Active	Active	Active	47	Activity (MCF7 [19]): Active
COc1cc([C@@H]2c3cc4c(cc3[C@@H](NC(=O)CCCCOc3ccc5nc(C)n(-c6ccc([N+](=O)[O-])cc6)c(=O)c5c3)[C@H]3COC(=O)[C@H]23)OCO4)cc(OC)c1OC	–	–	40	–	–	–	–	5	–	–	5	–	–	–	–	–	–	–	–	51	–
COc1cc([C@@H]2c3cc4c(cc3[C@@H](NC(=O)CCCCOc3ccc5nc(C)n(-c6ccc(F)cc6)c(=O)c5c3)[C@H]3COC(=O)[C@H]23)OCO4)cc(OC)c1OC	–	–	38	–	–	–	–	5	–	–	8	–	–	–	–	–	–	–	–	49	–
COc1cc(OC)cc(-n2c(C)nc3ccc(OCCCCCC(=O)N[C@@H]4c5cc6c(cc5[C@@H](c5cc(OC)c(OC)c(OC)c5)[C@H]5C(=O)OC[C@@H]54)OCO6)cc3c2=O)c1	–	–	37	–	–	–	–	5	–	–	9	–	–	–	–	–	–	–	–	49	–
COc1cc([C@@H]2c3cc4c(cc3[C@@H](NC(=O)CCCCCOc3ccc5nc(C)n(-c6ccc(Cl)c(Cl)c6)c(=O)c5c3)[C@H]3COC(=O)[C@H]23)OCO4)cc(OC)c1OC	Active	Active	40	Non-toxic	inactive	Active	Active	5	Active	Active	10	Active	Active	Active	Active	Active	Active	Active	Active	45	inhibition (HUVEC [20]): Active; Activity (MCF7 [21]): Active; Activity (MCF7 [19]): Active
COc1cc([C@@H]2c3cc4c(cc3[C@@H](NC(=O)CCCCCOc3ccc5nc(C)n(-c6ccc(F)cc6)c(=O)c5c3)[C@H]3COC(=O)[C@H]23)OCO4)cc(OC)c1OC	Active	Active	45	Non-toxic	inactive	Active	Active	4	Active	Active	14	Active	Active	Active	Active	Active	Active	Active	Active	37	inhibition (HUVEC [20]): Active; Activity (MCF7 [21]): Active; Activity (MCF7 [19]): Active
COc1cc([C@@H]2c3cc4c(cc3[C@@H](NC(=O)CCCCOc3ccc5nc(C)n(-c6cc(OC)c(OC)c(OC)c6)c(=O)c5c3)[C@H]3COC(=O)[C@H]23)OCO4)cc(OC)c1OC	–	–	35	–	–	–	–	5	–	–	10	–	–	–	–	–	–	–	–	51	–
COc1cc([C@@H]2c3cc4c(cc3[C@@H](NC(=O)CCCCCOc3ccc5nc(C)n(-c6ccc([N+](=O)[O-])cc6)c(=O)c5c3)[C@H]3COC(=O)[C@H]23)OCO4)cc(OC)c1OC	Active	Active	41	Non-toxic	inactive	Active	Active	5	Active	Active	5	Active	Active	Active	Active	Active	Active	Active	Active	49	Activity (MCF7 [19]): Active
COc1cc([C@@H]2c3cc4c(cc3[C@@H](NC(=O)CCCCCOc3ccc5nc(C)n(-c6cc(OC)c(OC)c(OC)c6)c(=O)c5c3)[C@H]3COC(=O)[C@H]23)OCO4)cc(OC)c1OC	–	–	39	–	–	–	–	5	–	–	7	–	–	–	–	–	–	–	–	50	–
COc1cc([C@@H]2c3cc4c(cc3[C@@H](NC(=O)CCCCOc3ccc5nc(C)n(-c6ccc(Cl)c(Cl)c6)c(=O)c5c3)[C@H]3COC(=O)[C@H]23)OCO4)cc(OC)c1OC	–	–	34	–	–	–	–	5	–	–	12	–	–	–	–	–	–	–	–	49	–
COc1cc([C@@H]2c3cc4c(cc3[C@@H](O[C@@H]3O[C@@H]5CO[C@@H](C)O[C@H]5[C@H](O)[C@H]3O)[C@H]3COC(=O)[C@H]23)OCO4)cc(OC)c1O [ETOPOSIDE]	Active	–	67	Non-toxic	–	–	–	6	–	–	9	–	Active	–	–	–	Active	–	–	18	Activity (MCF7 [21]): Active
COc1cc(OC)cc(-n2c(C)nc3ccc(OCCCCC(=O)N[C@@H]4c5cc6c(cc5[C@@H](c5cc(OC)c(OC)c(OC)c5)[C@H]5C(=O)OC[C@@H]54)OCO6)cc3c2=O)c1	–	–	39	–	–	–	–	6	–	–	6	–	–	–	–	–	–	–	–	49	–
COc1ccc(-n2c(C)nc3ccc(OCCCCC(=O)N[C@@H]4c5cc6c(cc5[C@@H](c5cc(OC)c(OC)c(OC)c5)[C@H]5C(=O)OC[C@@H]54)OCO6)cc3c2=O)cc1	–	–	39	–	–	–	–	10	–	–	7	–	–	–	–	–	–	–	–	44	–
